Activity calls are given as the source filed them. The calls are words filed in the database; no cut-off is given here. Where a SMILES comes first, the peptide text is derived from it. The star is where a group is joined. Dansyl = CN(C)c1cccc2c(S(=O)(=O)*)cccc12; NHOH = ON*
Key:
[1] = target: peptidylglycine alpha-amidating monooxygenase (Rattus norvegicus) (UniProt P14925); assay: Inhibition of rat peptidylamidoglycolate lyase assessed as ascorbate-independent dealkylation of alpha-hydroxy-hipurate; set-up: concentration or dose not given beside the values; conditions: concentration not given here
[2] = target: T1, Peptidylglycine alpha-amidating monooxygenase (Rattus norvegicus) (UniProt P14925); assay: Inhibition of rat recombinant peptidylglycine alpha-amidating monooxygenase assessed as inhibition of oxygen consumption at 0.9 mM
T1 sequence (whole entry): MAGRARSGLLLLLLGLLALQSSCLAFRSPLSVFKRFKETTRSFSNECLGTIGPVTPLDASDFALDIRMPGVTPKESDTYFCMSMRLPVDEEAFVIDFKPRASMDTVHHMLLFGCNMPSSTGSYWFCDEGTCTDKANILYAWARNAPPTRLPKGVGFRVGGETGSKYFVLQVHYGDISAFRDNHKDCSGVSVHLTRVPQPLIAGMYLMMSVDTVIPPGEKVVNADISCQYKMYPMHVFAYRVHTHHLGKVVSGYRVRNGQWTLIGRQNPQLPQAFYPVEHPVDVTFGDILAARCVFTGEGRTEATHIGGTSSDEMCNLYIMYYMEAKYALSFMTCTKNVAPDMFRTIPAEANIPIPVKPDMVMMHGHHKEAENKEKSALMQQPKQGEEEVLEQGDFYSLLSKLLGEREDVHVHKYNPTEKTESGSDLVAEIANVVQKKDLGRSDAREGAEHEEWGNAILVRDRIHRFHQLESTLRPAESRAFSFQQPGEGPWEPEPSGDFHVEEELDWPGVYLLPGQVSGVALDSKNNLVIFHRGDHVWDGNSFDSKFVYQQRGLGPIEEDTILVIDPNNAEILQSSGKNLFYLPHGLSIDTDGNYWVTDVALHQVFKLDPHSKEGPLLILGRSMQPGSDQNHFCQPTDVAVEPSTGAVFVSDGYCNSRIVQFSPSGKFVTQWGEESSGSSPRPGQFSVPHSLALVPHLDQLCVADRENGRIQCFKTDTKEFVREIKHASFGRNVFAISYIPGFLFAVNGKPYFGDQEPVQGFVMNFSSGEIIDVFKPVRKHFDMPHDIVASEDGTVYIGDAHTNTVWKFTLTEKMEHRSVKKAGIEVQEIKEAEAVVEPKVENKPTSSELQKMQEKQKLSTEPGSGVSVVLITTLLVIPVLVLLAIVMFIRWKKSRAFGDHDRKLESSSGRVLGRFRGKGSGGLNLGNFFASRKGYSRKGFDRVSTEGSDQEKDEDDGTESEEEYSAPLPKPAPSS

[3] = target: T1, Peptidylglycine alpha-amidating monooxygenase (Rattus norvegicus); assay: Inhibition of recombinant rat peptidylglycine alpha-amidating monooxygenase assessed as inhibition of oxygen consumption at 28 mM
[4] = target: T1, Peptidylglycine alpha-amidating monooxygenase (Rattus norvegicus); assay: Inhibition of recombinant rat peptidylglycine alpha-amidating monooxygenase assessed as inhibition of oxygen consumption of N-octanoylglycine at 28 mM
How it was run: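 Recombinant type A rat medullary thyroid carcinoma bifunctional PAM (15–50 μg) added to 100 mM MES/NaOH pH 6.0, 30 mM NaCl, 1% ethanol, 0.001% Triton X-100, 10 μg/mL catalase, 1.0 μM Cu(NO3)2, ascorbate, 200 μM N-octanoylglycine as substrate, and 28 mM test compound. The read-out is the initial rate of O2 consumption on an oxygen monitor at 37 °C.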

[5] = target: T1, Peptidylglycine alpha-amidating monooxygenase (Rattus norvegicus); assay: Inhibition of rat recombinant peptidylglycine alpha-amidating monooxygenase in presence of DMSO
[6] = target: T1, Peptidylglycine alpha-amidating monooxygenase (Rattus norvegicus); assay: Inhibition of rat recombinant peptidylglycine alpha-amidating monooxygenase assessed as inhibition of N-dansyl-Tyr-Val-Gly amidation
[7] = tested on: DU-145; assay: Antiproliferative activity against human DU145 cells at 100 uM by trypan blue assay; assay type: functional
[8] = tested on: DU-145; assay: Antiproliferative activity against human DU145 cells at greater than 500 uM by trypan blue assay; assay type: functional, cell-based
[9] = tested on: DU-145; assay: Antiproliferative activity against human DU145 cells at 10 uM after 48 hrs by trypan blue assay; assay type: functional, cell-based
How it was run: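 DU 145 cells plated at 50,000 per well, allowed 24 h to adhere, then given medium containing 10 μM 4-HPR as positive control. Viable cells counted by trypan blue exclusion on a hemacytometer, with growth read at 48 h.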

[10] = substrate: O=C(O)CNC(=S)CCc1ccccc1; assay: (§1) Activity of rat recombinant peptidylglycine alpha-amidating monooxygenase assessed as stimulation of oxygen consumption
[11] = substrate: CCc1ccc(C(=O)NCC(=O)O)cc1; assay: as §1
[12] = substrate: O=C(O)CNC(=O)SCc1ccccc1; assay: as §1
[13] = substrate: O=C(O)CNC(=O)C1CC1c1ccccc1; assay: as §1
[14] = substrate: O=C(O)CNC(=O)CNC(=O)c1ccc([N+](=O)[O-])cc1; assay: as §1
[15] = substrate: O=C(O)CNC(=O)c1ccc(Cl)cc1; assay: as §1
[16] = substrate: O=C(O)CNC(=O)CCCCc1ccccc1; assay: as §1
[17] = substrate: O=C(O)CNC(=O)c1ccc(C(F)(F)F)cc1; assay: as §1
[18] = substrate: O=C(O)CNC(=O)CCCCCc1ccccc1; assay: as §1
[19] = substrate: O=C(O)CNC(=O)c1ccco1; assay: as §1
[20] = substrate: O=C(O)CNC(=O)CCCCCCCc1ccccc1; assay: as §1
[21] = substrate: O=C(O)CNC(=O)c1ccccc1I; assay: as §1
[22] = substrate: O=C(O)CNC(=O)CCc1ccccc1; assay: as §1
[23] = substrate: C[C@@H](NC(=O)c1ccccc1)C(=O)O; assay: as §1
[24] = substrate: COc1ccc(C(=O)NCC(=O)O)cc1; assay: as §1
[25] = substrate: O=C(O)CNC(=O)[C@@H]1CCC(=O)N1; assay: as §1
[26] = substrate: O=C(O)CNC(=O)c1ccc([N+](=O)[O-])cc1; assay: as §1
[27] = substrate: O=C(O)CNC(=O)CNC(=O)CCl; assay: as §1
[28] = substrate: O=C(O)CNC(=O)Nc1ccccc1; assay: as §1
[29] = substrate: Cc1ccccc1C(=O)NCC(=O)O; assay: as §1
[30] = substrate: Cc1cccc(C(=O)NCC(=O)O)c1; assay: as §1
[31] = substrate: O=C(O)CNC(=O)c1ccccc1O; assay: as §1
[32] = substrate: O=C(O)CNC(=O)/C=C/c1ccccc1; assay: as §1
[33] = substrate: O=C(O)CNC(=O)c1ccc(O)cc1; assay: as §1
[34] = substrate: Nc1ccccc1C(=O)NCC(=O)O; assay: as §1
[35] = substrate: O=C(O)CNC(=O)OCc1ccccc1; assay: as §1
[36] = substrate: CCCc1ccc(C(=O)NCC(=O)O)cc1; assay: as §1
[37] = substrate: O=C(O)CNC(=O)CNC(=O)CNC(=O)c1ccccc1; assay: as §1
[38] = substrate: Nc1ccc(C(=O)NCC(=O)O)cc1; assay: as §1
[39] = substrate: Cc1ccc(C(=O)NCC(=O)O)cc1; assay: as §1
[40] = substrate: O=C(O)CNC(=O)CNC(=O)c1ccccc1; assay: as §1
[41] = substrate: O=C(O)CNC(=O)c1cccc(Cl)c1; assay: as §1
[42] = substrate: O=C(O)CNC(=O)/C=C/c1ccco1; assay: as §1
[43] = substrate: O=C(O)CNC(=O)c1ccc(Br)cc1; assay: as §1
[44] = substrate: O=C(O)CNC(=S)Cc1ccccc1; assay: as §1

O=C(NCP(=O)(O)O)c1cccnc1
inhibition [1]: < 5% | Activity [2]: Active | Activity [3]: Active | Activity [4]: inactive

O=C(O)CSC(=S)CCc1ccccc1
Kis [5]: 30 µM | Kis [6]: 9.4 µM | inhibition [1]: < 5%

CC(C)C[C@H](NC(=O)[C@@H]1CCCN1)C(=O)NCC(=O)NO (H-Pro-Leu-Gly-{NHOH})
inhibition [1]: < 5%

CC(C#N)(CCC(=O)O)SC(=S)c1ccccc1 (stereo unspecified)
inhibition [1]: < 5%

CCOC(=O)CSC(=S)c1ccc(C)cc1
inhibition at 100 µM [7]: ≤ 10% | inhibition [1]: < 5%

O=C(O)COC(=O)Nc1ccccc1
inhibition [1]: < 5%

O=C(NCC[C@H](O)C(=O)O)OCc1ccccc1
inhibition [1]: < 5%

CC(NC(=S)c1ccccc1)C(=O)O (stereo unspecified)
inhibition [1]: < 5%

O=C(O)CCSC(=S)Nc1ccccc1
inhibition [1]: < 5%

O=C(O)CSC(=S)Cc1ccccc1
Kis [5]: 13 µM | Kis [6]: 7.9 µM | inhibition [1]: < 5% | Activity [8]: Active

CCCCCCCCCCCC(=S)SCC(=O)O
inhibition [1]: < 5%

Cc1ccc(C(=S)SCC(=O)O)cc1
inhibition [1]: < 5%

O=C(N[C@H](CO)C(=O)O)c1ccccc1
inhibition [1]: < 5%

NCC(=O)NNC(=O)OCc1ccccc1
inhibition [1]: < 5%

COC(=O)CNC(=O)[C@@H](NC(=O)[C@H](Cc1ccc(O)cc1)NS(=O)(=O)c1cccc2c(N(C)C)cccc12)C(C)C (Dansyl-Tyr-Val-Gly-OMe)
Kis [6]: 54 µM

O=C(O)CSC(=S)c1ccccc1
Kis [5]: 49 µM | Kis [6]: 39 µM | inhibition [1]: < 5%

O=C(O)CNC(=S)Nc1ccccc1
inhibition [1]: < 5%

O=C(O)CSc1ccccc1
inhibition [1]: < 5%

O=C(O)CONC(=O)c1ccccc1
inhibition [1]: < 5%

CC1=C(/C=C/C(C)=C/C=C/C(C)=C/C(=O)Nc2ccc(O)cc2)C(C)(C)CCC1
Activity [9]: Active

B1: Peptidylglycine alpha-amidating monooxygenase (Rattus norvegicus), P14925 (protein)
chain: MAGRARSGLLLLLLGLLALQSSCLAFRSPLSVFKRFKETTRSFSNECLGTIGPVTPLDASDFALDIRMPGVTPKESDTYFCMSMRLPVDEEAFVIDFKPRASMDTVHHMLLFGCNMPSSTGSYWFCDEGTCTDKANILYAWARNAPPTRLPKGVGFRVGGETGSKYFVLQVHYGDISAFRDNHKDCSGVSVHLTRVPQPLIAGMYLMMSVDTVIPPGEKVVNADISCQYKMYPMHVFAYRVHTHHLGKVVSGYRVRNGQWTLIGRQNPQLPQAFYPVEHPVDVTFGDILAARCVFTGEGRTEATHIGGTSSDEMCNLYIMYYMEAKYALSFMTCTKNVAPDMFRTIPAEANIPIPVKPDMVMMHGHHKEAENKEKSALMQQPKQGEEEVLEQGDFYSLLSKLLGEREDVHVHKYNPTEKTESGSDLVAEIANVVQKKDLGRSDAREGAEHEEWGNAILVRDRIHRFHQLESTLRPAESRAFSFQQPGEGPWEPEPSGDFHVEEELDWPGVYLLPGQVSGVALDSKNNLVIFHRGDHVWDGNSFDSKFVYQQRGLGPIEEDTILVIDPNNAEILQSSGKNLFYLPHGLSIDTDGNYWVTDVALHQVFKLDPHSKEGPLLILGRSMQPGSDQNHFCQPTDVAVEPSTGAVFVSDGYCNSRIVQFSPSGKFVTQWGEESSGSSPRPGQFSVPHSLALVPHLDQLCVADRENGRIQCFKTDTKEFVREIKHASFGRNVFAISYIPGFLFAVNGKPYFGDQEPVQGFVMNFSSGEIIDVFKPVRKHFDMPHDIVASEDGTVYIGDAHTNTVWKFTLTEKMEHRSVKKAGIEVQEIKEAEAVVEPKVENKPTSSELQKMQEKQKLSTEPGSGVSVVLITTLLVIPVLVLLAIVMFIRWKKSRAFGDHDRKLESSSGRVLGRFRGKGSGGLNLGNFFASRKGYSRKGFDRVSTEGSDQEKDEDDGTESEEEYSAPLPKPAPSS
Km [10]: 38 µM | Km [11]: 1200 µM | Km [12]: 59 µM | Km [13]: 900 µM | Km [14]: 110 µM | Km [15]: 620 µM | Km [16]: 150 µM | Km [17]: 770 µM | Km [18]: 51 µM | Km [19]: 2700 µM | Km [20]: 100 µM | Km [21]: 3400 µM | Km [22]: 940 µM | Km [23]: 84000 µM | Km [24]: 820 µM | Km [25]: 310 µM | Km [26]: 470 µM | Km [27]: 420 µM | Km [28]: 360 µM | Km [29]: 4300 µM | Km [30]: 1400 µM | Km [31]: 860 µM | Km [32]: 230 µM | Km [33]: 1700 µM | Km [34]: 1400 µM | Km [35]: 590 µM | Km [36]: 1200 µM | Km [37]: 310 µM | Km [38]: 2600 µM | Km [39]: 1800 µM | Km [40]: 78 µM | Km [41]: 2200 µM | Km [42]: 1200 µM | Km [43]: 520 µM | Km [44]: 24 µM

Source: ChEMBL document CHEMBL1151692, “Substituted hippurates and hippurate analogs as substrates and inhibitors of peptidylglycine alpha-hydroxylating monooxygenase (PHM)” (Bioorg Med Chem, 2008)
